Shown are actives, neighbours in structure and some others; about 2.7% of the full set was active somewhere.
OX1R antag-1 – antagonists of human orexin 1 receptor (OX1R); OX1R-expressing cells, FRET antagonist read-out; inhibition, % at 6.6 µM; 330,000 tested, 1.8% active; in the data active means inhibition mostly above about 38%, no sharp cut-off; inactive means mostly below about 40%
Target sequence (O43613 whole entry, looked up): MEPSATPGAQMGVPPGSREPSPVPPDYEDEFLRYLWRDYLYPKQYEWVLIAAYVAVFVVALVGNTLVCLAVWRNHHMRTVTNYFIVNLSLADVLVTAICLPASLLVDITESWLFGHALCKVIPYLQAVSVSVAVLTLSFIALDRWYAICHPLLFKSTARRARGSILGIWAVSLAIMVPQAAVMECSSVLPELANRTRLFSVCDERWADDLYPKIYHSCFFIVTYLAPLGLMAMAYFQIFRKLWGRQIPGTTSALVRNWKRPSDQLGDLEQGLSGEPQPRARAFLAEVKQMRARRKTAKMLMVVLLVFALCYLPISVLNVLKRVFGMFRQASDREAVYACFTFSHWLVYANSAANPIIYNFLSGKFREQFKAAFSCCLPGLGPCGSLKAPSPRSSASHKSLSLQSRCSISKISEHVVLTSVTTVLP
OXTR potentiator – human OXTR potentiators, primary screen, fluorescence, CHO-OTR cells, Fluo-8 calcium; Oxytocin receptor (Homo sapiens), P30559; Fluo-8 calcium fluorescence, potentiator mode; 0% = oxytocin EC15, 100% = EC100; activation, % at 3 µM; AID 2445, 2010; 320,000 tested, 0.061% active;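 active means activation above that plate's cutoff, the mean activation of tested compounds plus 3 SD, cut at about 6.6% in these data, passing the limit was not always enough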
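Replication – single well per compound, singlicate · Assay system – CHO cell line stably expressing human OTR · Timing – 6 min pre-incubation, 100 s read · Measure – normalized max/min fluorescence ratio, % activation · Doses – 3.0 µM, one dose · Detection – Fluo-8 calcium dye fluorescence · Probe or stimulus – oxytocin near EC15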
OXTR agonist – human OXTR agonists, primary screen, fluorescence, CHO-OTR cells, Fluo-8 calcium; Oxytocin receptor (Homo sapiens), P30559; Fluo-8 calcium fluorescence; normalized: DMSO 0%, oxytocin 100%; activation, % at 3 µM; 320,000 tested, 0.32% active;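 active means activation above the mean of all tested compounds plus 3 SD, cutoff set per screening run, cut at about 20% in these data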;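 further: peak over basal fluorescence ratio from a 100 s FLIPR kinetic read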
OX1R antag-2 – OX1R (HCRTR1) antagonists, primary screen, fluorescence, CHO/OX1R cells, Fluo-8 calcium, orexin A. Fluo-8 calcium fluorescence. 330,000 tested, 0.43% active. inhibition, % at 5 µM. AID 434989, 2010;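 active means inhibition above its plate's threshold, mean inhibition of all tested compounds on the plate plus 3 SD, cut at about 37% in these data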
CHO parental Ca – ATP-evoked calcium signal inhibitors, parental CHO, primary screen, counter-screen for OX1R antagonist project, cell-based, fluorescence, Fluo-8 calcium dye. parental CHO-K1, ATP-induced calcium, Fluo-8 fluorescence. inhibition, % at 5.6 µM. 330,000 tested, 0.63% active. AID 463079, 2010;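 active means inhibition above that plate's mean sample inhibition plus 3 SD, cut at about 26% in these data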
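Material: Parental CHO cells | Reagent: ATP | Compound dosing: Single nominal dose of 5.6 µM per compound | Detection: Intracellular calcium via Fluo-8 no-wash fluorescent dye | Read-out: % inhibition of ATP-induced calcium mobilization | Benchmarks: Low control ATP plus DMSO, high control DMSO only | Replicates: Singlicate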
V1aR counter – agonists of human V1a receptor, primary screen, counter-screen for OXTR agonist project, fluorescence, CHO-V1R cells. Vasopressin V1a receptor (Homo sapiens), P37288. Fluo-8 calcium fluorescence, agonist mode; 0% DMSO, 100% 3 nM vasopressin. activation, % at 3 µM. 320,000 tested, 0.25% active;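 active means activation above the mean activation of all tested compounds plus 3 SD, per screening run, cut at about 20% in these data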;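 further: signal is peak over basal fluorescence ratio across a 100 second FLIPR read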
Of the large screens only hits and unclear results are named; the others gave an inactive call.

NC(=O)c1c(NC(=O)c2cnccn2)sc2c1CCCC2	none
CCOc1cc(N(CC)CC)ccc1/C=C(/C#N)c1nc2ccccc2[nH]1	OX1R antag-1 71.0, OXTR agonist 114.1, OX1R antag-2 109.2, CHO parental Ca 70.5, V1aR counter 115.8
Cc1ccccc1OCCC(=O)OCC(=O)c1c(N)n(CC(C)C)c(=O)n(C)c1=O	CHO parental Ca 46
COc1ccccc1CNC(=O)[C@H](C)NC(=O)C1CCN(C(=O)[C@@H](N)C(C)C)CC1	none
O=c1[nH]c2ccccc2nc1/C=C(\O)c1cccs1	OXTR agonist 22.8, V1aR counter 29.4
CC(C)CN(C(=O)CSc1nc2ccccc2o1)c1c(N)n(Cc2ccccc2)c(=O)[nH]c1=O	OX1R antag-1 31
COc1ccc(-c2noc(CCC(=O)Nc3ccc(C)c(C)c3)n2)cc1	none
COC(=O)Cc1ccc(NC(=S)N2CCN(c3ccc(F)cc3)CC2)cc1	none
COC(=O)[C@]1(C)N[C@H](CN(C)C(=O)NC(C)C)[C@@H]2C(=O)N(C)C(=O)[C@@H]21	none
N#CC1=C(N)OC2=C(CC/C2=C\c2ccccc2Cl)C1c1ccccc1Cl (stereo unspecified)	none
CCOC(=O)c1c(C)[nH]c(C(=O)OCC(=O)Nc2ccc(Cl)cn2)c1C	none
C=C(C(=O)c1ccccc1)C(c1ccccc1)C(C)C(=O)c1ccccc1 (stereo unspecified)	CHO parental Ca 41.5
CCOc1ccc(NS(=O)(=O)c2ccc(C(=O)NCC3(N4CCCCC4)CCCCC3)cc2)cc1	OXTR agonist 35.5, V1aR counter 24.8
O=C(N/N=C/c1ccc([N+](=O)[O-])cc1)c1cc(C2CC2)[nH]n1	OX1R antag-1 68
CCCn1cc(SCC(=O)NCc2ccco2)c2ccccc21	none
Cc1ccc(NC(=O)CCN2C(=O)c3ccccc3C2=O)c(C)c1	none
O=C(NNC(=O)c1ccc([N+](=O)[O-])cc1)c1ccncc1	OX1R antag-1 70.3
COc1ccc(OC)c(CCNC(=O)CN2C(=O)CCSc3ccccc32)c1	none
Cc1ccc(Sc2cnn(-c3ccccc3)c(=O)c2Cl)cc1	CHO parental Ca 38
CC(C)c1ccc2[nH]c(O)c(N=NC(=O)c3cccc(S(=O)(=O)Nc4ccccc4Cl)c3)c2c1	none
CC(=O)c1cccc(NC(=O)Nc2nc(C)cc(C)n2)c1	OX1R antag-1 58.7
CS(=O)(=O)c1ccc(C(=O)OCC(=O)NC23CC4CC(CC(C4)C2)C3)cc1[N+](=O)[O-]	OX1R antag-2 42, CHO parental Ca 68
Cc1c(C(=O)OCC(=O)N(C)Cc2ccccc2)oc2ccccc12	OX1R antag-1 60
Cc1ccnc2nc(C(=O)OCC(=O)Nc3ccc4c(c3)OCCO4)nn12	none
COc1cccc(CNC(=O)c2cc3c(C)nc4ccccc4c3o2)c1	none
Cc1ccccc1C(=O)N(CC(=O)Nc1sc(C)c(C)c1C(N)=O)C1CCCC1	none
C[C@@H]1NC(=O)c2cc([N+](=O)[O-])cc(I)c2NCCCC[C@@H](C(N)=O)NC(=O)[C@H](CCC(=O)O)NC1=O	none
C[C@H](CO)N1C[C@H](C)[C@@H](CN(C)Cc2ccc(-c3ccccc3)cc2)Oc2c(NC(=O)Nc3ccc4c(c3)OCO4)cccc2C1=O	none
CCOC(=O)c1nn(-c2ccc(Cl)cc2)c2nc(CC)c(C#N)c(=O)n12	none
COc1cc(C(=O)COC(=O)c2ccncc2)cc(OC)c1OC	none
O=c1cc(NCCCO)c2ccccc2o1	none
Cc1nc2ccc3[nH]snc3c2n1	OX1R antag-1 52
N=c1c(C(=O)NCc2ccc3c(c2)OCO3)cc2c(=O)n3ccccc3nc2n1CC1CCCO1 (stereo unspecified)	OX1R antag-1 68.7
Cc1ccc(-n2nc3c(=O)n(CCCC(=O)NC4CCC(C)CC4)nc(C)c3c2C)cc1 (stereo unspecified)	none
O=C(Nc1nccs1)c1cc2c(s1)-c1ccccc1OC2	none
Nc1cc(Oc2ccc(Cl)cc2Cl)nc(N)n1	none
CC1CN(S(=O)(=O)c2cccc(C(=O)N3CCC(C(N)=O)CC3)c2)CC(C)O1 (stereo unspecified)	none
COc1ccc2cc(C(=O)N/N=C/c3sc4ccccc4c3O)ccc2c1	OXTR agonist 36, V1aR counter 35
C/C=C(\C)C(=O)OC1CC(C)(C)C[C@H]2C3=CC[C@@H]4[C@@]5(C)CCC(O[C@@H]6O[C@@H](C(=O)O)[C@@H](O)C(O[C@@H]7OC[C@H](O)[C@@H](O)[C@@H]7O[C@@H]7OC(CO)C(O)[C@@H](O)[C@@H]7O)C6O[C@@H]6OC(CO)C(O)C(O)C6O)[C@@](C)(CO)[C@@H]5CC[C@]4(C)[C@]3(C)CC(O)[C@@]12CO (stereo partly specified)	CHO parental Ca 41.3
O=NN(CCc1ccncc1)c1ccc(OCc2ccccc2)cc1	OX1R antag-2 38, CHO parental Ca 62
Cc1cccn2c(=O)c3cc(C(=O)NCCc4ccccc4)c(=N)n(CCCn4ccnc4)c3nc12	OX1R antag-1 59
CCC(=O)Nc1cccc(NC(=S)NC(=O)Cc2ccccc2)c1	none
COc1ccc(-c2ccc(-c3cc(=O)oc4cc(OC)c(OC)c(OC)c34)cc2)cc1	none (no result: OXTR potentiator, OXTR agonist, V1aR counter)
O=C(NCCc1ccccc1)C1CC(=O)N(C2CCCCC2)C1 (stereo unspecified)	none
CN1CCN(c2ccccc2NC(=O)COc2ccc(Cl)cc2)CC1	none
COc1ccccc1-c1cc(C(F)(F)F)c(C#N)c(=O)[nH]1	none
COc1ccc(CCNC(=O)CN(C)S(=O)(=O)c2ccc(OC)cc2)cc1	none
Cc1nc(SCc2nc3ccccc3[nH]2)c2oc3ccccc3c2n1	OX1R antag-1 79.4
Cc1cc(/C=C(\C#N)c2nc3ccccc3[nH]2)c(C)n1C	none
Cn1c(N=Nc2ccccc2)nc2ccccc21	OX1R antag-1 63.6
Cc1ccc(S(=O)(=O)N2CCN(CCOc3c(Cl)cccc3Cl)CC2)cc1C	none
COc1ccc(-c2cc(C(=O)N(C)Cc3nc4ccccc4c(=O)[nH]3)c3ccccc3n2)cc1OC	none
CN(CCOc1ccccc1)CC(=O)Nc1cc([N+](=O)[O-])ccc1Cl	OX1R antag-1 62
Cc1ccc(NC(=O)/C(=C\c2cccc([N+](=O)[O-])c2)NC(=O)c2cccs2)cc1	OX1R antag-1 51.8
CCOc1ccccc1C(=O)Nc1ccc(NC(=O)c2ccccc2)cc1	none
CC(C)(Sc1cc(C(C)(C)C)c(O)c(C(C)(C)C)c1)Sc1cc(C(C)(C)C)c(O)c(C(C)(C)C)c1	none
Cc1cccc(N=Nc2ccc(O)c3ncccc23)c1	OX1R antag-2 47.8, CHO parental Ca 67.7
O=C(O)c1cnc(-c2ccccc2)nc1Sc1ccc(Cl)cc1	none
CCOC(=O)c1c(NC(=O)CSc2nc3cc(Cl)ccc3s2)sc(C(C)=O)c1C	none
Cc1ccc(N(CC(=O)N2CCCCCC2)S(C)(=O)=O)cc1Cl	none
CN(C)C(=O)COC(=O)/C=C/c1ccccc1[N+](=O)[O-]	OX1R antag-1 39
